Measurements reported in ChEMBL document CHEMBL1146374, “Clubbed triazoles: a novel approach to antitubercular drugs” (Eur J Med Chem, 2007).
Converted amounts (≈) assume the structure as drawn.

Assays:
[1] = Cytotoxicity against Vero-C1008 cells at 6.25 to 50 ug/ml; type: cell-based; conditions: chlorocebus sabaeus
Outline: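 Vero-C-1008 cells were exposed to compounds at several concentrations across 6.25–50 µg/ml. Cytotoxicity was read out by neutral red uptake.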

[2] = test system: Mycobacterium tuberculosis; experiment: (§1) Antituberculosis activity against Mycobacterium tuberculosis H37Rv by Microplate Alamar Blue Assay; type: functional
Outline: (§2)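 MIC against M. tuberculosis H37Rv (ATCC 27294) in BACTEC 12B medium by broth microdilution (MABA). Primary actives were retested at lower concentrations. MIC is the lowest concentration giving a […] fluorescence reduction versus controls. Fluorescent compounds were run in the BACTEC 460 radiometric system. Rifampin was the reference.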

Staphylococcus aureus = experiment: Antibacterial activity against Staphylococcus aureus at 50 to 100 uM after 24 hrs by well diffusion method; type: functional
Outline: (§3)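 Agar well diffusion: nutrient agar plates with 10 mm wells cut by sterile cork borer; 24-h subcultured bacteria swabbed onto the plates from nutrient broth. Compounds were dissolved in chloroform and added to wells at […]. Gentamycin served as the standard antibiotic.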

Pseudomonas aeruginosa = experiment: Antibacterial activity against Pseudomonas aeruginosa at 50 to 100 uM after 24 hrs by well diffusion method; type: functional; outline: as §3
Escherichia coli = experiment: Antibacterial activity against Escherichia coli at 50 to 100 uM after 24 hrs by well diffusion method; type: functional; outline: as §3
[3] = test system: Mycobacterium tuberculosis; experiment: as §1; type: functional; outline: as §2; remark: listed apart in the source
[4] = test system: Mycobacterium tuberculosis; experiment: Growth inhibition of Mycobacterium tuberculosis H37Rv at 6.25 ug/ml by Microplate Alamar Blue Assay; type: functional; conditions: read-out: GI
Outline: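 Primary single-concentration screen against M. tuberculosis H37Rv (ATCC 27294) in BACTEC 12B medium by MABA broth microdilution, read as % inhibition. Compounds that fluoresce were tested in the BACTEC 460 radiometric system. More than 95% inhibition was the activity cutoff.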

Salmonella typhi = experiment: Antibacterial activity against Salmonella typhi at 50 to 100 uM after 24 hrs by well diffusion method; type: functional, Salmonella enterica subsp. enterica serovar Typhi
Outline: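 Agar well diffusion on nutrient agar plates; wells cut with a 10 mm sterile cork borer. Plates swabbed with 24-h subcultured bacteria from nutrient broth. Compounds dissolved in chloroform and added to wells at a range of concentrations. Gentamycin was the standard.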

Row | Molecule | Activity [1] | MIC [2] [µg/mL] | zone of inhibition (Staphylococcus aureus) [mm] | zone of inhibition (Pseudomonas aeruginosa) [mm] | zone of inhibition (Escherichia coli) [mm] | MIC [3] [µM] | inhibition of growth at 6.25 µg/mL [4] [%] | Inhibition (Salmonella typhi) [%] | inhibition (Staphylococcus aureus) [%] | inhibition (Pseudomonas aeruginosa) [%] | inhibition (Escherichia coli) [%] | inhibition (Salmonella typhi; Salmonella enterica subsp. enterica serovar Typhi) [%]
1 | CC(=O)Nc1nc(Cc2nnc(SCC(=O)NNC(=O)CCl)n2NC(=O)c2ccccc2)cs1 | Non-toxic | < 6.25 | – | – | – | – | – | – | – | – | – | –
2 | CC(=O)Nc1nc(Cc2nnc(SCC#N)n2NC(=O)c2ccccc2)cs1 | Non-toxic | < 6.25 | 22 | 22 | 20 | 6.25 (≈ 2.58 µg/mL) | 97 | 16 | – | – | – | –
3 | NNC(=O)CSc1nnc(Cc2csc(NCCC(=O)O)n2)n1NC(=O)c1ccccc1 | Non-toxic | < 6.25 | 20 | 18 | 14 | 6.25 (≈ 2.98 µg/mL) | 96 | 12 | – | – | – | –
4 | Nn1c(S)nnc1Cc1csc(NCCC(=O)O)n1 | Non-toxic | < 6.25 | 25 | 22 | 20 | – | – | 16 | – | – | – | –
5 | O=C(CCl)Nc1nc(Cc2nnc(S)n2NC(=O)c2ccccc2)cs1 | Non-toxic | < 6.25 | 20 | 20 | 18 | – | – | 14 | – | – | – | –
6 | O=C(O)CCNc1nc(Cc2nnc(SCC(=O)NNC(=O)CCl)n2NC(=O)c2ccccc2)cs1 | Non-toxic | < 6.25 | – | – | – | – | – | – | – | – | – | –
7 | O=C(CCl)Nc1nc(Cc2nnc(SCSc3nnc(Cc4csc(NC(=O)CCl)n4)n3NC(=O)c3ccccc3)n2NC(=O)c2ccccc2)cs1 | Non-toxic | < 6.25 | 22 | 22 | 20 | – | – | 16 | – | – | – | –
8 | COC(=O)CSc1nnc(Cc2csc(NC(=O)CCl)n2)n1NC(=O)c1ccccc1 | Non-toxic | < 6.25 | 24 | 22 | 20 | – | – | 18 | – | – | – | –
9 | CC(=O)NNC(=O)CSc1nnc(Cc2csc(NC(=O)c3ccccc3)n2)n1NC(=O)c1ccccc1 | Non-toxic | < 6.25 | – | – | – | – | – | – | – | – | – | –
10 | Nn1c(S)nnc1CSc1nnc(Cc2csc(NC(=O)c3ccccc3)n2)n1NC(=O)c1ccccc1 | Non-toxic | < 6.25 | 12 | 18 | 18 | – | – | 14 | – | – | – | –
11 | O=C(CSc1nnc(Cc2csc(NC(=O)CCl)n2)n1NC(=O)c1ccccc1)NNC(=O)c1ccccc1 | Non-toxic | < 6.25 | – | – | – | – | – | – | – | – | – | –
12 | CC(=O)Nc1nc(Cc2nnc(SCC(=O)N/N=C/c3ccccc3)n2NC(=O)c2ccccc2)cs1 | Non-toxic | < 6.25 | – | – | – | 1.56 (≈ 0.834 µg/mL) | 96 | – | – | – | – | –
13 | CC(=O)NNC(=O)CSc1nnc(Cc2csc(NC(=O)CCl)n2)n1NC(=O)c1ccccc1 | Non-toxic | < 6.25 | 24 | 10 | 14 | – | – | 14 | – | – | – | –
14 | N#CCSc1nnc(Cc2csc(NCCC(=O)O)n2)n1NC(=O)c1ccccc1 | Non-toxic | < 6.25 | 26 | 24 | 20 | – | – | 20 | – | – | – | –
15 | O=C(Nc1nc(Cc2nnc(SCSc3nnc(Cc4csc(NC(=O)c5ccccc5)n4)n3NC(=O)c3ccccc3)n2NC(=O)c2ccccc2)cs1)c1ccccc1 | Non-toxic | < 6.25 | 11 | 24 | 16 | – | – | 12 | – | – | – | –
16 | COC(=O)CSc1nnc(Cc2csc(NCCC(=O)O)n2)n1NC(=O)c1ccccc1 | Non-toxic | < 6.25 | 16 | 18 | 12 | – | – | 12 | – | – | – | –
17 | O=C(CCl)NNC(=O)CSc1nnc(Cc2csc(NC(=O)CCl)n2)n1NC(=O)c1ccccc1 | Non-toxic | < 6.25 | – | – | – | – | – | – | – | – | – | –
18 | CC(=O)Nc1nc(Cc2nnc(SCc3nnc(S)n3N)n2NC(=O)c2ccccc2)cs1 | Non-toxic | < 6.25 | 14 | 16 | 12 | – | – | 18 | – | – | – | –
19 | COC(=O)CSc1nnc(Cc2csc(NC(=O)c3ccccc3)n2)n1NC(=O)c1ccccc1 | Non-toxic | < 6.25 | 22 | 22 | 20 | – | – | 20 | – | – | – | –
20 | O=C(CSc1nnc(Cc2csc(NC(=O)CCl)n2)n1NC(=O)c1ccccc1)N/N=C/c1ccccc1 | Non-toxic | < 6.25 | – | – | – | 0.78 (≈ 0.444 µg/mL) | 98 | – | – | – | – | –

Row | Molecule | Activity [1] | MIC [2] [µg/mL] | zone of inhibition (Staphylococcus aureus) [mm] | zone of inhibition (Pseudomonas aeruginosa) [mm] | zone of inhibition (Escherichia coli) [mm] | MIC [3] [µM] | inhibition of growth at 6.25 µg/mL [4] [%] | Inhibition (Salmonella typhi) [%] | inhibition (Staphylococcus aureus) [%] | inhibition (Pseudomonas aeruginosa) [%] | inhibition (Escherichia coli) [%] | inhibition (Salmonella typhi; Salmonella enterica subsp. enterica serovar Typhi) [%]
21 | Nn1c(S)nnc1CSc1nnc(Cc2csc(NCCC(=O)O)n2)n1NC(=O)c1ccccc1 | Non-toxic | < 6.25 | 14 | 11 | 18 | – | – | 12 | – | – | – | –
22 | CC(=O)Nc1nc(Cc2nnc(S)n2NC(=O)c2ccccc2)cs1 | Non-toxic | < 6.25 | 16 | 16 | 20 | – | – | 16 | – | – | – | –
23 | O=C(O)CCNc1nc(Cc2nnc(SCC(=O)NNC(=O)c3ccccc3)n2NC(=O)c2ccccc2)cs1 | Non-toxic | < 6.25 | – | – | – | – | – | – | – | – | – | –
24 | O=C(O)CCNc1nc(Cc2nnc(SCSc3nnc(Cc4csc(NCCC(=O)O)n4)n3NC(=O)c3ccccc3)n2NC(=O)c2ccccc2)cs1 | Non-toxic | < 6.25 | 18 | 16 | 10 | – | – | 12 | – | – | – | –
25 | CC(=O)NNC(=O)CSc1nnc(Cc2csc(NCCC(=O)O)n2)n1NC(=O)c1ccccc1 | Non-toxic | < 6.25 | – | – | – | – | – | – | – | – | – | –
26 | O=C(O)CCNc1nc(Cc2nnc(S)n2NC(=O)c2ccccc2)cs1 | Non-toxic | < 6.25 | 11 | 17 | 15 | – | – | 22 | – | – | – | –
27 | O=C(Nc1nc(Cc2nnc(S)n2NC(=O)c2ccccc2)cs1)c1ccccc1 | Non-toxic | < 6.25 | 16 | 10 | 10 | – | – | 18 | – | – | – | –
28 | Nn1c(S)nnc1Cc1csc(NC(=O)CCl)n1 | Non-toxic | < 6.25 | 18 | 17 | 14 | – | – | 12 | – | – | – | –
29 | CC(=O)Nc1nc(Cc2nnc(SCC(=O)NNC(=O)c3ccccc3)n2NC(=O)c2ccccc2)cs1 | Non-toxic | < 6.25 | – | – | – | – | – | – | – | – | – | –
30 | COC(=O)CSc1nnc(Cc2csc(NC(C)=O)n2)n1NC(=O)c1ccccc1 | Non-toxic | < 6.25 | 22 | 11 | 24 | – | – | 24 | – | – | – | –
31 | Nn1c(S)nnc1Cc1csc(NC(=O)c2ccccc2)n1 | Non-toxic | < 6.25 | 22 | 20 | 18 | – | – | 14 | – | – | – | –
32 | CC(=O)Nc1nc(Cc2nnc(SCSc3nnc(Cc4csc(NC(C)=O)n4)n3NC(=O)c3ccccc3)n2NC(=O)c2ccccc2)cs1 | Non-toxic | < 6.25 | 16 | 16 | 12 | – | – | 12 | – | – | – | –
33 | N#CCSc1nnc(Cc2csc(NC(=O)CCl)n2)n1NC(=O)c1ccccc1 | Non-toxic | < 6.25 | 20 | 16 | 10 | – | – | 10 | – | – | – | –
34 | Nn1c(S)nnc1CSc1nnc(Cc2csc(NC(=O)CCl)n2)n1NC(=O)c1ccccc1 | Non-toxic | < 6.25 | 12 | 10 | 10 | – | – | 14 | – | – | – | –
35 | O=C(CSc1nnc(Cc2csc(NC(=O)c3ccccc3)n2)n1NC(=O)c1ccccc1)NNC(=O)c1ccccc1 | Non-toxic | < 6.25 | – | – | – | – | – | – | – | – | – | –
36 | CO[C@H]1/C=C/O[C@@]2(C)Oc3c(C)c(O)c4c(O)c(c(/C=N/N5CCN(C)CC5)c(O)c4c3C2=O)NC(=O)/C(C)=C\C=C\[C@H](C)[C@H](O)[C@@H](C)[C@@H](O)[C@@H](C)[C@H](OC(C)=O)[C@@H]1C [RIFAMPIN] | – | 15 (≈ 18.2 µM) | – | – | – | – | 97 | – | – | – | – | –
37 | CC(=O)NNC(=O)CSc1nnc(Cc2csc(NC(C)=O)n2)n1NC(=O)c1ccccc1 | Non-toxic | < 6.25 | 21 | 18 | 10 | – | – | 18 | – | – | – | –
38 | GENTAMICIN | – | – | – | – | – | – | – | – | 34 | 35 | 31 | 30
39 | O=C(CCl)NNC(=O)CSc1nnc(Cc2csc(NC(=O)c3ccccc3)n2)n1NC(=O)c1ccccc1 | Non-toxic | < 6.25 | – | – | – | – | – | – | – | – | – | –
